Rev-erbA mod = Rev-erb alpha (human) modulation; P20393; Rev-erbα–FITC-DNA binding, fluorescence polarization, 90 min; activity, % at 10 µM; 370,000 tested, 0.79% active; AID 1259318;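 active = activity above about 14%, limit read from the data; passing the limit was not always enough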
Target sequence (P20393 whole entry, looked up): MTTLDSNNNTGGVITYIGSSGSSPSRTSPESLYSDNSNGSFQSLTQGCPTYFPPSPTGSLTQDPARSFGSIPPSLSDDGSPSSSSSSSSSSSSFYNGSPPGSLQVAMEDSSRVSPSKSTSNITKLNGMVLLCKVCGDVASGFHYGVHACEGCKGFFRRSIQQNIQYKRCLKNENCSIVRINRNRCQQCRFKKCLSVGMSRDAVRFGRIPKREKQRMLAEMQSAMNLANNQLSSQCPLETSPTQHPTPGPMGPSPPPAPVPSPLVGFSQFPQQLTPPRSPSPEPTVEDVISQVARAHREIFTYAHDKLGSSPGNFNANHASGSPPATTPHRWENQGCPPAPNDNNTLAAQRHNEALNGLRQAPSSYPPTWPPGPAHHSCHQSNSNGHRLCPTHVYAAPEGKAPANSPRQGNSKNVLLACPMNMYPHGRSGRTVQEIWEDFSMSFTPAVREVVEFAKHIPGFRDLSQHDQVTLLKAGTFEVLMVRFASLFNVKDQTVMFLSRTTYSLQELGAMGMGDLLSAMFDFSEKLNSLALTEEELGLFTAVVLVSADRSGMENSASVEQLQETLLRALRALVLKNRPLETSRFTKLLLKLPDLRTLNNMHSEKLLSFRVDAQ
beta cell repl = induces beta-cell replication in MIN6 cells | 330,000 tested, 0.29% active | MIN6 cells proliferation, ATPlite luminescence, 48 h; cells starved in 0.2% serum; 100% = growth in 10% serum | proliferation, % at 10 µM;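 active = compounds whose signal lies at least 3.5 SD above the mean of all wells on their plate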
PG9 binder = PG9 antibody binding by small molecule; TR-FRET gp120-PG9 antibody binding; inhibition, % at 6.7 µM; 360,000 tested, 0.43% active; AID 624416; in the data active = inhibition above about 8.5%
iPSC survival up = enhancers of human iPSC single-cell survival. survival enhancement, % at 20 µM. hiPSC single-cell survival, ATPlite luminescence; 100% = ROCK inhibitor wells, 0% = DMSO. 360,000 tested, 0.044% active; in the data active = survival enhancement above about 18%;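 also: cells exposed to compounds for 16 hours before the ATP read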
TAG inh = triacylglycerol accumulation inhibition | H9c2 cells, Nile Red lipid (TAG) fluorescence; cells loaded with 200 µM oleic acid | inhibition, % at 12.5 µM | 230,000 tested, 0.66% active | AID 651582;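 active = pattern-corrected inhibition of lipid staining of at least 50% with the nuclear-stain viability signal not falling by more than 50%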
T cruzi inh = T. cruzi replication inhibition | T. cruzi beta-gal in NIH3T3, luminescence, 90 h | inhibition, % (test concentration not listed) | 300,000 tested, 1.4% active | AID 1885;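 active = mean inhibition across valid replicates above about 55%, limit read from the data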;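 also: signal also drops with host cell toxicity which is not excluded here; higher percent means less beta-gal luminescence so fewer parasites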
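Incubation – ≥90 h infection period, 3 h prior cell attachment · System – NIH/3T3 fibroblasts plus reporter T. cruzi · Doses – compound pinned at 50 nL/well, DMSO · Read-out basis – percent inhibition of parasite-derived β-gal signal · Signal – luminescent β-galactosidase signal after 60 min lysis · Also added – 5000 T. cruzi trypomastigotes/well · Medium – Low-serum DMEM with 2% FBS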
Large screens that a line does not name were inactive. A selection: hits, their analogues and other compounds. The true share with any hit is near 2.9%.

CCN(CC)CCSc1nnc2c3cc(C)ccc3n(Cc3ccccc3)c2n1	T cruzi inh 58
Cc1ccc(C)c(NC(=O)CN(C)C(=O)c2cccc(S(=O)(=O)N(C)C)c2)c1	none
CC(C)(C)C1CCC(OCC(O)CN2CCN(Cc3ccccc3)CC2)CC1 (centres undefined)	T cruzi inh 57 (no result: TAG inh)
COC(=O)c1ccc(NC(=O)CCN2CCN(Cc3ccccc3)CC2)cc1	T cruzi inh 65 (no result: TAG inh)
C=CCNc1nnc(SC2CC(=O)N(c3ccc(OCCC)cc3)C2=O)s1 (centres undefined)	none (no result: TAG inh)
CCCOc1ccc(C2C(C(=O)c3cc4ccccc4o3)=C(O)C(=O)N2c2cc(C)on2)cc1OC (centres undefined)	none (no result: TAG inh)
C(=C1/CCCC2=C1Nc1ncnn1C2c1ccccc1)/c1ccccc1 (centres undefined)	T cruzi inh 74 (no result: Rev-erbA mod, PG9 binder, iPSC survival up, TAG inh)
CCOc1ccc(NCc2ccccc2OCc2cccc(F)c2)cc1	T cruzi inh 55.1 (no result: TAG inh)
CS(=O)(=O)N(CC(=O)Nc1ccccc1Sc1ccccc1)c1ccc(F)cc1	PG9 binder 14
COc1ccc(CCN(C)CCC(=O)Nc2ccc(C)cc2)cc1OC	T cruzi inh 59 (no result: TAG inh)
CCCn1c(NC(=O)C2CCN(C(=O)c3ccc(F)cc3)CC2)nc2ccccc21	none
CCCCCc1cc(=O)oc2c(C(CCN3CCCC(C)C3)c3ccc4c(c3)OCO4)c(OC)cc(OC)c12 (centres undefined)	TAG inh 78
COc1cc2nc(N(C)C)nc(N)c2cc1OC	T cruzi inh 63
O=c1c2ccccc2ncn1-c1ccc(Cl)cc1[N+](=O)[O-]	none
CC(C)CNS(=O)(=O)/C=C/c1ccc(F)cc1CNC(=O)OC(C)(C)C	none (no result: beta cell repl, PG9 binder, iPSC survival up, TAG inh, T cruzi inh)
CCOc1ccccc1N1CCN(C(=O)c2cc[n+]([O-])cc2)CC1	none
O=C1NC(=O)/C(=C\c2ccc(Cl)nc2)S1	none
N#Cc1ccc(-c2cccs2)nc1SCc1cccnc1	TAG inh 53
Cc1cccc(/C(N)=N/OC(=O)N2CCOCC2)c1	T cruzi inh 60 (no result: TAG inh)
COc1ccccc1CCN1CCCC(CN(C)CC(C)(C)CO)C1 (centres undefined)	none
O=C(Nc1cccnc1Cl)c1cc(-c2cccc(O)c2)on1	none (no result: TAG inh)
COc1ccc(/C=C(\NC(=O)c2cccs2)C(=O)Nc2ccc(C)cc2)cc1OC	none (no result: TAG inh)
COc1ccc(-n2nc3c(N4CCC(C(=O)N5CCCCCC5)CC4)nnc(C)c3c2C)cc1	T cruzi inh 59.3 (no result: TAG inh)
CC(C)CC(C(=O)NC1CCCC1)N(Cc1cccs1)C(=O)c1snc(C(N)=O)c1N (centres undefined)	none
O=C(NCc1ccccn1)C1CCC(CNS(=O)(=O)c2cccc3nsnc23)CC1 (centres undefined)	none
CSCCOC(=O)C1=C(C)NC(=O)CC1c1ccccc1Cl (centres undefined)	none
c1ccc(-[n+]2nc(Nc3cccc4ccccc34)sc2-c2c3ccccc3cc3ccccc23)cc1	TAG inh 106 (no result: Rev-erbA mod, PG9 binder, T cruzi inh)
CC(C)(C)c1ccc(/C=C/C(=O)c2ccc(NC3=NCCCS3)cc2)cc1	T cruzi inh 58 (no result: TAG inh)
CNC(=O)CS(=O)(=O)CC(=O)Nc1cc(OCCOC)c(Cl)cc1Cl	none (no result: TAG inh)
CCN1C(=O)c2ccccc2Sc2ccc(C(=O)NCCCN(CC(C)C)CC(C)C)cc21	none (no result: TAG inh)
Cc1cc(NC(=O)c2cc([N+](=O)[O-])cc([N+](=O)[O-])c2)no1	T cruzi inh 54.6
COc1cccc(CNC(=O)CCC2CCCN(C/C=C/c3ccccc3OC)C2)c1 (centres undefined)	T cruzi inh 66
CCc1ccc2oc(-c3cc(N=Cc4cccc(OC)c4O)ccc3O)nc2c1	T cruzi inh 64 (no result: Rev-erbA mod, PG9 binder, iPSC survival up, TAG inh)
Cc1ccnc(NC(=O)c2cc([N+](=O)[O-])cc([N+](=O)[O-])c2)c1	T cruzi inh 60.3
CCOc1ccccc1NC(=O)C1C2CCC3C(CCC21)C3(Cl)Cl (centres undefined)	none (no result: TAG inh)
COc1cc(CNCCc2ccc(S(N)(=O)=O)cc2)ccc1OCC(=O)NC1CCCCC1	none (no result: TAG inh)
CCOC(=O)c1ccccc1NC(=O)Cn1cnc2c(nnn2-c2ccc(C)cc2)c1=O	none
O=C(Nc1cccc(S(=O)(=O)N2CCOCC2)c1)c1cc2ccccc2o1	none
CCN1CCN(Cc2ccc(NC(=O)c3cc(NC(=O)c4cc(-c5ccc(OC)cc5)n[nH]4)cc(OC)c3)cc2C(F)(F)F)CC1	TAG inh 69.4
CCOc1ccccc1NCc1cc(=O)oc2cc(C)c(O)cc12	none (no result: TAG inh)
Clc1ccc(-c2nnc(C3CCCCC3)o2)cc1	none
O=C(O)CCC(=O)N1CCC(C(=O)c2cccc(Cl)c2)CC1	none (no result: TAG inh)
CN(C)S(=O)(=O)c1ccc(C(=O)Nc2nc(-c3ccccc3)c(C(=O)c3ccccc3)s2)cc1	none (no result: TAG inh)
Cc1nn(Cc2cccc(C(=O)Nc3ccn(Cc4c(F)c(F)cc(F)c4F)n3)c2)c(C)c1[N+](=O)[O-]	T cruzi inh 68 (no result: TAG inh)
COc1ccc(-c2cc(C(F)(F)F)nc(NCc3cccs3)n2)cc1	T cruzi inh 55.1 (no result: TAG inh)
O=C(Nc1ccccc1)N1CCSCC1	none
O=C(CCC1CCCN(Cc2cccc3c2OCO3)C1)NCc1ccc(F)c(F)c1 (centres undefined)	T cruzi inh 62
CCOC(=O)NC(=O)CSc1nc(-c2ccc(C)c(C)c2)cn1-c1ccccc1	none (no result: TAG inh)
O=C(N/N=C/c1ccc(-c2cccc([N+](=O)[O-])c2)o1)c1cccs1	T cruzi inh 80
O=C(CN1CCOCC1)Nc1ccc2c(c1)OC(F)(F)O2	none
COc1ccc(S(=O)(=O)NCC(c2cccnc2)N2CCN(Cc3ccccc3)CC2)cc1C (centres undefined)	T cruzi inh 57
Cc1cccc(OCCNc2cc(N3CCOCC3)ccc2[N+](=O)[O-])c1	none (no result: TAG inh)
COCCCn1c(SCc2ccccc2)nc2cc(OC)c(OC)cc2c1=N	T cruzi inh 56.3
Cc1ccc(N=Nc2c(N)n[nH]c2N)cc1	none (no result: TAG inh)
CCOC(=O)c1c(C)n(C)c2ccc(OCC(O)CNCCc3ccccc3)cc12 (centres undefined)	T cruzi inh 55 (no result: TAG inh)
CCCCCN1C(C)=CC(=C(C#N)C#N)C=C1C	none
Cc1cc2ccccc2n1CCNC(=O)C(C)Oc1ccccc1 (centres undefined)	T cruzi inh 63
CC(C)N1CCN(Cc2ccc(-c3ccccc3Cl)o2)CC1CCO (centres undefined)	T cruzi inh 63.5 (no result: TAG inh)
Cc1ccnc(N/C=C/C(=O)c2ccc(Br)cc2)c1	none (no result: TAG inh)
O=C(Cn1ncc(Cl)c(Cl)c1=O)N1CCc2ccccc21	T cruzi inh 82 (no result: beta cell repl)
COc1cc(C(=O)Nc2nc(-c3ccc(F)cc3)cs2)ccc1OCC(=O)N1CCOCC1	T cruzi inh 60 (no result: TAG inh)
COc1cccc2sc(Nc3nnc(-c4cccs4)o3)nc12	T cruzi inh 65.0
CCC(Sc1nc2ccccc2[nH]1)C(=O)Nc1cc(C)on1 (centres undefined)	none (no result: TAG inh)
Cc1ccc(N2C(=O)C3C4C=CC(C4)C3C2=O)cc1 (centres undefined)	none
Cn1nc([N+](=O)[O-])nc1Oc1ccccc1N	T cruzi inh 62.7 (no result: TAG inh)
